This is an account of results in PubChem BioAssay.

“And” between values parts separate entries of the source, which are not always exact repeats. Equal values may be shown once. The source made the active and inactive calls.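 How the source made its calls, unless noted: active means viability at or under a set limit in both replicates, limit being median viability minus 3 SD (cut at about 48% in these data, passing the limit was not always enough); inconclusive means at or under the limit in just one replicate; inactive means at or above the limit in both replicates.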

Assay [1] in a line: Her2 expression decrease, cell viability multiplex – SKBR3 breast tumor cells, AlphaScreen, ATP viability, primary screen (AID 461;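 active means Her2 level under about 52% in both replicate screens, with viability over 70% of control, limit read from the data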;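 on Her2 level: lower value means less Her2 protein in the cells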;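 on viability: percent of carrier control wells set as 100% viability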). The settings on record: SKBR3 Her2 protein level, 18-24 h, measured here: SKBR3 viability, ATP luminescence, at 10 µM.
The target of assay [2] is Receptor tyrosine-protein kinase erbB-2 (Homo sapiens) (UniProt P04626). The assay is described as above. The settings on record: 18-24 h, at 10 µM, stronger effect = lower value.
A short description of assay [3]: reduced viability of SK-BR-3 breast cancer cells – cell-based, 24 h, human, pilot screen (AID 572;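 active means viability at or below 10% of carrier control in both of two separate runs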;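 further: compound exposure lasted between 18 and 24 h rather than exactly 24 h; 100% = carrier-treated control wells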). The settings on record: SK-BR-3 viability, CellTiter-Glo luminescence, at 10 µM, stronger effect = lower value. (Cellular ATP, detected with luciferase, serves as a proxy for viable cell number.)
Assay [4] in a line: HUVEC growth inhibition – cell-based, human, primary screen (AID 575;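 active means viability at or below 30% in both replicate assays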;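 further: 100% = median of untreated cell wells with 0.1% DMSO on each plate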). The settings on record: HUVEC proliferation, CellTiter-Glo luminescence, 72 h; at 10 µM; stronger effect = lower value. The procedure, abridged: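 Test system: primary human umbilical vein endothelial cells. Quantity: 1250 cells/well. Compound: single 10 µM dose, 0.1% DMSO, from 5x medium stock. Timing: 72 h treatment at 37 °C. Detection: ATP-based CellTiter-Glo luminescent read. Benchmarks: vehicle and MePR control wells. Format: 384-well plates coated with collagen.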

Assay [5] is described as follows: H69AR cell proliferation blockers – human, duplicate replicates, primary screen (AID 580).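 Further: 100% = mean luminescence of untreated wells and 0% = no signal.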 The settings on record: H69AR lung tumor cells viability, ATP luminescence, 72 h; at 10 µM; stronger effect = lower value.
Assay [6] is described as follows: MRP1 drug-resistance reversers in H69AR cells – cell-based, doxorubicin co-treatment, pilot screen (AID 601;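 active means viability loss from added drug above about 55%, and viability with drug at most 40%, in both replicates, limit read from the data, passing the limit was not always enough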). The settings on record: CellTiter-Glo, 72 h, at 10 µM; for differential viability (reversal): stronger effect = higher value.
A short description of assay [7]: yeast transport mutant growth inhibition pilot in 384-well plates, post-Golgi transport modulator project (AID 636; in the data active means inhibition above about 31%). The settings on record: absorbance 615 nm, about 18 h, stronger effect = higher value.
Assay [8] can be described thus: growth suppression of yeast trafficking mutant, preliminary HTS, modulators of trafficking downstream of Golgi apparatus project, 1536-format plate, OD 615 nm (AID 637; in the data active means inhibition above about 30%). The settings on record: yeast transport mutant growth, absorbance 615 nm, 18 h; stronger effect = higher value.
[9] abbreviates: H69AR cells + 2 uM doxorubicin, measured here: viability with 2 uM doxorubicin, stronger effect = lower value.
The mark [10] stands for this setting: H69AR cells, compound alone cytotoxicity.

Sequence of Receptor tyrosine-protein kinase erbB-2 (Homo sapiens) (P04626 whole entry, looked up): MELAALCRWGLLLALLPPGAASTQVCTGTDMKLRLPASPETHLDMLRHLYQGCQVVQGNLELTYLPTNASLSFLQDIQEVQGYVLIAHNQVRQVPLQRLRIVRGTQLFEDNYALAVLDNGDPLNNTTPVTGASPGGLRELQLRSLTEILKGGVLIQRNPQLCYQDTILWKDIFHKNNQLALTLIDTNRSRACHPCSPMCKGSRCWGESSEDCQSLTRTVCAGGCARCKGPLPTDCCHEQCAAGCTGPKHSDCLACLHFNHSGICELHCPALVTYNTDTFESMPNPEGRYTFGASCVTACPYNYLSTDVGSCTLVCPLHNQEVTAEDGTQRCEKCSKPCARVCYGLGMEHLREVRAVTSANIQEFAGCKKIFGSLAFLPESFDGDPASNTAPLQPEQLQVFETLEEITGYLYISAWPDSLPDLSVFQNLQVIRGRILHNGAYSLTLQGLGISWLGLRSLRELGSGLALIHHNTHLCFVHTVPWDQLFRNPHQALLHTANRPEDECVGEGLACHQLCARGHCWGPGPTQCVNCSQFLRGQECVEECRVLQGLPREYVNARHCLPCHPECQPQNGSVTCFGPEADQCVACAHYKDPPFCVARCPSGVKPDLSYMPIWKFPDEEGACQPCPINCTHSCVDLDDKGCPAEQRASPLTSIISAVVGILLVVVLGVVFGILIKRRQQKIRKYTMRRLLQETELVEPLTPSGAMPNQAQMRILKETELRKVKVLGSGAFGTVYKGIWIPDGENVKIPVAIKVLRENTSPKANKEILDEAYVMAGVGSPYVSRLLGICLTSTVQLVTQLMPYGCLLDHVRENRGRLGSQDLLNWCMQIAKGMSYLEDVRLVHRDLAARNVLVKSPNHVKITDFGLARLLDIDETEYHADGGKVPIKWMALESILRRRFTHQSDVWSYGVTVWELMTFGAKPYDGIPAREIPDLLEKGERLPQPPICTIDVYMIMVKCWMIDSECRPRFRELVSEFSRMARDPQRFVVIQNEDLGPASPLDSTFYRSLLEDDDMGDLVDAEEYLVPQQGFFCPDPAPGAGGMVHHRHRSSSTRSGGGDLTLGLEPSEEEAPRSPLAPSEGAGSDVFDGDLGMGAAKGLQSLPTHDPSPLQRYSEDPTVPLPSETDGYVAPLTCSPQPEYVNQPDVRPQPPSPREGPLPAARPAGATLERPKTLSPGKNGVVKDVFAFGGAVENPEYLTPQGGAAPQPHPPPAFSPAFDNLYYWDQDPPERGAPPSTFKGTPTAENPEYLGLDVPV

By viability is commonly meant a read-out of living cells in per cent, often relative to untreated cells. For orientation: inhibition means the change of the read-out against control, counted positive when it falls. With `CCCCN(CCCC)C(=O)CN(C)S(=O)(=O)c1ccc2c(c1)n(C)c(=O)c(=O)n2C`, the viability in assay [1] is 99.5%; in assay [3], 99.5% (inactive); in assay [4], 113% (inactive); in assay [5] it was 96.1% (inactive); in assay [6] (setting [9]), 92.7%; in assay [6] (setting [10]) it was 96.1%. The Her2 level in assay [2] was 86% (inactive). The differential viability (reversal) in assay [6] (H69AR cells + 2 uM doxorubicin) is 3.39% (inactive). For the same molecule, the inhibition in assay [7] is -2.24% (inactive); in assay [8] it was 2.38% (inactive).
Regarding `C[C@]12CCC(=O)C=C1CC[C@@H]1[C@@H]2[C@@H](O)C[C@@]2(C)[C@H]1CC[C@]2(O)C(=O)COC(=O)CCC(=O)O`, the viability in assay [1] was 95%; in assay [3], 95% (inactive) and 100% (inactive); in assay [4] it was 81.3% (inactive) and 75% (inactive); in assay [5], 111% (inactive) and 103% (inactive); in assay [6] (setting [9]) it was 101% and 103%; in assay [6] (setting [10]), 111% and 103%. In addition, the Her2 level in assay [2] is 120% (inactive). The differential viability (reversal) in assay [6] (H69AR cells + 2 uM doxorubicin) was 9.53% (inactive) and -0.58% (inactive). For the same molecule, the inhibition in assay [7] is -3.38% (inactive); in assay [8], 6.33% (inactive).
In the case of `Cc1ccc(-c2nc3ccccc3[nH]2)s1`, the viability in assay [1] was 74%; in assay [3], 74% (inactive); in assay [4], 59.8% (inactive); in assay [5] it was 58.8% (inactive); in assay [6] (setting [9]) it was 54.5%; in assay [6] (setting [10]), 58.8%. The Her2 level in assay [2] was 95.5% (inactive). For the same molecule, the differential viability (reversal) in assay [6] (H69AR cells + 2 uM doxorubicin) was 4.25% (inactive). Also, the values for the inhibition in assay [7] and in assay [8] were 0.77% (inactive) and -9% (inactive), respectively.
Take `O=C(NCc1cccnc1)c1cn(CCc2ccccc2)nn1`: the viability was 99.5% in assay [1]; 99.5% (inactive) in assay [3]; 130% (inactive) in assay [4]; 109% (inactive) in assay [5]; 89% in assay [6] (setting [9]); 109% in assay [6] (setting [10]). Further, the Her2 level in assay [2] is 93% (inactive). In addition, in assay [6] (H69AR cells + 2 uM doxorubicin), the differential viability (reversal) was 20.4% (inactive). For the same molecule, the inhibition in assay [7] is -5.27% (inactive); in assay [8] it was 4.33% (inactive).
Consider `O=C(CN1C(=O)c2cccc3cccc1c23)N1CCN(c2ccccc2)CC1`, for which the viability in assay [1] is 100%; in assay [3], 100% (inactive); in assay [4], 111% (inactive); in assay [5] it was 113% (inactive); in assay [6] (setting [9]) it was 89.5%; in assay [6] (setting [10]), 113%. In addition, in assay [2], the Her2 level was 103% (inactive). Also, in assay [6] (H69AR cells + 2 uM doxorubicin), the differential viability (reversal) is 23.3% (inactive). The inhibition in assay [7] was 1.49% (inactive); in assay [8], -1.5% (inactive).
Turning to `CCC1Oc2ccc(C)cc2N(CC(=O)N(Cc2cccnc2)Cc2ccc(C)o2)C1=O` (stereo not given), the viability is 93% in assay [1]; 93% (inactive) in assay [3]; 83.7% (inactive) in assay [4]; 74.8% (inactive) in assay [5]; 33.7% in assay [6] (setting [9]); 74.8% in assay [6] (setting [10]). For the same molecule, the Her2 level in assay [2] is 84% (inactive). Moreover, in assay [6] (H69AR cells + 2 uM doxorubicin), the differential viability (reversal) is 41.1% (inactive). The inhibition is -6.27% (inactive) in assay [7] and 6.56% (inactive) in assay [8].
For `O=C(NCc1ccc(F)cc1)C1CCN(C(=O)NCc2ccccc2)CC1`, the viability in assay [1] was 115%; in assay [3] it was 115% (inactive); in assay [4] it was 89.8% (inactive); in assay [5] it was 101% (inactive); in assay [6] (setting [9]), 93.8%; in assay [6] (setting [10]), 101%. In addition, the Her2 level in assay [2] is 110% (inactive). The differential viability (reversal) in assay [6] (H69AR cells + 2 uM doxorubicin) was 6.81% (inactive). In addition, the inhibition in assay [7] is -3.38% (inactive); in assay [8], -7.17% (inactive).
Regarding `Cn1c(=O)c2nc(Cl)n(Cc3ccc(Cl)cc3Cl)c2n(C)c1=O`, the viability was 96% in assay [1]; 96% (inactive) in assay [3]; 105% (inactive) in assay [4]; 88.3% (inactive) in assay [5]; 75.9% in assay [6] (setting [9]); 88.3% in assay [6] (setting [10]). For the same molecule, the Her2 level in assay [2] is 75% (inactive). Moreover, in assay [6] (H69AR cells + 2 uM doxorubicin), the differential viability (reversal) is 12.5% (inactive). The inhibition is -3.2% (inactive) in assay [7] and 7.58% (inactive) in assay [8].
For `Cc1nn(C)c(C)c1S(=O)(=O)N1CCCC(C(=O)N2CCN(c3ccc(Cl)cc3)CC2)C1` (stereo not given), the viability in assay [1] was 102%; in assay [3], 102% (inactive); in assay [4] it was 87.7% (inactive); in assay [5] it was 88.3% (inactive); in assay [6] (setting [9]), 69%; in assay [6] (setting [10]), 88.3%. Moreover, the Her2 level in assay [2] is 70% (inactive). Moreover, in assay [6] (H69AR cells + 2 uM doxorubicin), the differential viability (reversal) was 19.3% (inactive). Besides, the inhibition in assay [7] was -2.43% (inactive); in assay [8], 3.49% (inactive).
As to `CCn1cc(C(C)NC(=O)COc2ccc(Cl)cc2C)c(C)n1` (stereo not given), the viability was 97% in assay [1]; 97% (inactive) in assay [3]; 93.9% (inactive) in assay [4]; 105% (inactive) in assay [5]; 91.3% in assay [6] (setting [9]); 105% in assay [6] (setting [10]). In addition, the Her2 level in assay [2] is 101% (inactive). Further, the differential viability (reversal) in assay [6] (H69AR cells + 2 uM doxorubicin) is 13.9% (inactive). For the same molecule, the inhibition in assay [7] is -2.89% (inactive); in assay [8], -4% (inactive).
For the molecule `CCN(CC)Cc1csc(C(N)=O)c1`, the viability in assay [1] is 108%; in assay [3], 108% (inactive); in assay [4] it was 104% (inactive); in assay [5] it was 98.1% (inactive); in assay [6] (setting [9]) it was 93.1%; in assay [6] (setting [10]) it was 98.1%. In addition, in assay [2], the Her2 level is 107% (inactive). Besides, the differential viability (reversal) in assay [6] (H69AR cells + 2 uM doxorubicin) is 5.04% (inactive). Further, the figures for the inhibition in assay [7] and in assay [8] were -1.22% (inactive) and 0.32% (inactive), respectively.
On to `CCN1CCN(S(=O)(=O)c2ccc(S(=O)(=O)N(CC)Cc3ccccc3)cc2)CC1`, for which the viability in assay [1] is 98%; in assay [3], 98% (inactive); in assay [4], 82.1% (inactive); in assay [5], 91.9% (inactive); in assay [6] (setting [9]), 99%; in assay [6] (setting [10]), 91.9%. Besides, the Her2 level in assay [2] was 94% (inactive). Moreover, the differential viability (reversal) in assay [6] (H69AR cells + 2 uM doxorubicin) is -7.05% (inactive). In addition, the inhibition is -4.27% (inactive) in assay [7] and -1.13% (inactive) in assay [8].
For the molecule `CN(C(=O)c1ccc2c(=O)n3c(nc2c1)CCCCC3)c1ccccc1`, the viability is 96.5% in assay [1]; 96.5% (inactive) in assay [3]; 97.5% (inactive) in assay [4]; 102% (inactive) in assay [5]; 101% in assay [6] (setting [9]); 102% in assay [6] (setting [10]). In assay [2], the Her2 level is 91% (inactive). The differential viability (reversal) in assay [6] (H69AR cells + 2 uM doxorubicin) was 0.655% (inactive). The figures for the inhibition in assay [7] and in assay [8] were -7.26% (inactive) and 2.54% (inactive), respectively.
Turning to `O=C(CCCn1ncn2c(cc3occc32)c1=O)N1CCc2ccccc2C1`, the viability in assay [1] was 126%; in assay [3], 126% (inactive); in assay [4], 83.8% (inactive); in assay [5], 84.7% (inactive); in assay [6] (setting [9]), 90.5%; in assay [6] (setting [10]), 84.7%. Also, the Her2 level in assay [2] is 90.5% (inactive). The differential viability (reversal) in assay [6] (H69AR cells + 2 uM doxorubicin) was -5.79% (inactive). Moreover, the inhibition in assay [7] was -4.21% (inactive); in assay [8], -6.73% (inactive).
